Reference: ChEMBL document CHEMBL5257027 (Eur J Med Chem, 2016)

Tests used:
Type in all cases: functional
[1] = tested on: MDA-MB-468; experiment: Cytotoxicity against human MDA-MB-468 cells; settings: read-out: LC50 (the source's name)
Procedure, shortened: (§1)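 Run in the US NCI 58-cell-line screen covering nine cancer types (leukemia, NSCLC, colon, CNS, melanoma, ovarian, renal, prostate, breast). Five-dose mode gave GI50, TGI and LC50 values for each cell line. In the single-dose pre-screen, % inhibition was taken as 100 minus growth percentage.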

[2] = tested on: MDA-MB-468; experiment: Antiproliferative activity against human MDA-MB-468 cells assessed as reduction in cell growth
Procedure, shortened: (§2)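 NCI five-dose testing across the 58-line panel gives GI50, TGI and LC50 for each line. Subpanel lines report mean GI50 for each of the nine cancer types.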

[3] = tested on: COLO 205; experiment: Antiproliferative activity against human COLO 205 cells assessed as reduction in cell growth; procedure, shortened: as §2
[4] = tested on: K562; experiment: Cytotoxicity against human k562 cells; settings: read-out: LC50 (the source's name); procedure, shortened: as §1
[5] = tested on: Panel melanoma (Carcinoma cell lines); experiment: Antiproliferative activity against human Panel melanoma (9 Carcinoma cell lines) assessed as reduction in mean cell growth; procedure, shortened: as §2
[6] = tested on: HCT-15; experiment: Cytotoxicity against human HCT-15 cells; settings: read-out: LC50 (the source's name); procedure, shortened: as §1
[7] = tested on: Panel colon (Carcinoma cell lines); experiment: Antiproliferative activity against human Panel colon (7 Carcinoma cell lines) assessed as reduction in mean cell growth; procedure, shortened: as §2
[8] = tested on: SNB-75; experiment: Antiproliferative activity against human SNB-75 cells assessed as reduction in cell growth; procedure, shortened: as §2
[9] = tested on: Panel leukemia (Carcinoma cell lines); experiment: Antiproliferative activity against human Panel leukemia (5 Carcinoma cell lines) assessed as reduction in mean cell growth; procedure, shortened: as §2
[10] = tested on: SNB-75; experiment: Cytotoxicity against human SNB-75 cells; settings: read-out: LC50 (the source's name); procedure, shortened: as §1
[11] = tested on: RXF 393; experiment: Antiproliferative activity against human RXF 393 cells assessed as reduction in cell growth; procedure, shortened: as §2
[12] = tested on: K562; experiment: Antiproliferative activity against human K562 cells assessed as reduction in cell growth; procedure, shortened: as §2
[13] = tested on: K562; experiment: Antiproliferative activity against human K562 cells assessed as total growth inhibition; procedure, shortened: as §2
[14] = tested on: Panel renal (Carcinoma cell lines); experiment: Antiproliferative activity against human Panel renal (8 Carcinoma cell lines) assessed as reduction in mean cell growth; procedure, shortened: as §2
[15] = tested on: Panel ovarian (Carcinoma cell lines); experiment: Antiproliferative activity against human Panel ovarian (7 Carcinoma cell lines) assessed as reduction in mean cell growth; procedure, shortened: as §2
[16] = tested on: NCI/ADR-RES; experiment: Antiproliferative activity against human NCI/ADR-RES cells assessed as total growth inhibition; procedure, shortened: as §2
[17] = tested on: COLO 205; experiment: Antiproliferative activity against human COLO 205 cells assessed as total growth inhibition; procedure, shortened: as §2
[18] = tested on: Panel breast (Carcinoma cell lines); experiment: Antiproliferative activity against human Panel breast (6 Carcinoma cell lines) assessed as reduction in mean cell growth; procedure, shortened: as §2
[19] = tested on: Panel CNS (Carcinoma cell lines); experiment: Antiproliferative activity against human Panel CNS (6 Carcinoma cell lines) assessed as reduction in mean cell growth; procedure, shortened: as §2
[20] = tested on: Panel prostate (Carcinoma cell lines); experiment: Antiproliferative activity against human Panel prostate (2 Carcinoma cell lines) assessed as reduction in mean cell growth; procedure, shortened: as §2
[21] = tested on: RXF 393; experiment: Antiproliferative activity against human RXF 393 cells assessed as total growth inhibition; procedure, shortened: as §2
[22] = tested on: HCT-15; experiment: Antiproliferative activity against human HCT-15 cells assessed as total growth inhibition; procedure, shortened: as §2
[23] = tested on: PC-3; experiment: Antiproliferative activity against human PC-3 cells assessed as reduction in cell growth; procedure, shortened: as §2
[24] = Antiproliferative activity against human Panel non-small cell lung cancer (8 Carcinoma cell lines) assessed as reduction in mean cell growth; settings: Non-small cell lung cancer cell line; procedure, shortened: as §2

Work on CNC(=O)c1cc(Oc2ccc(NC(=O)Nc3ccc(Cl)c(C(F)(F)F)c3)cc2)ccn1 [SORAFENIB] yielded a CC50 [1] of 50100 nM, a GI50 [2] of 1990 nM and a GI50 [3] of 1990 nM. For the same compound, the CC50 [4] was 100000 nM, the GI50 [5] was 1870 nM and the CC50 [6] was 50100 nM. It also gave a GI50 [7] of 2190 nM, a GI50 [8] of 3160 nM and a GI50 [9] of 2430 nM. For the same compound, the CC50 [10] was 7940 nM, the GI50 [11] was 2510 nM and the GI50 [12] was 3160 nM. For the same compound, the TGI [13] was 100000 nM, the GI50 [14] was 2940 nM and the GI50 [15] was 2880 nM. The TGI [16] was 15800 nM, the TGI [17] was 5010 nM and the GI50 [18] was 2170 nM. For the same compound, the GI50 [19] was 2330 nM, the GI50 [20] was 2580 nM and the TGI [21] was 10000 nM. The TGI [22] was 10000 nM, the GI50 [23] was 1990 nM and the GI50 [24] was 2250 nM.
